From ChEMBL document CHEMBL1124813, “Synthesis and antiinflammatory activity of novel 12 beta-substituted analogues of betamethasone” (1990)
Where “and” joins values, the source holds several entries; their conditions need not be identical. Equal values may be shown once.

Assays:
Format in all cases: functional
[1] = test system: Mus musculus; assay: Topical Antiinflammatory activity was measured in the TPA induced mouse ear edema assay at 300 ugm/mouse.
Summary of the method: (§1)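 Mouse ear edema induced by topical TPA at 8.8 nmol/mouse, with the test steroid applied topically to the ear.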

[2] = test system: Mus musculus; assay: Systemic Antiinflammatory activity was measured in the TPA induced mouse ear edema assay at 300 ugm/mouse.
Summary of the method: (§2)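 Systemic absorption was assessed by the contralateral ear assay. Ear edema was induced with TPA (8.8 nmol/mouse) and scored on the ear opposite the one receiving the topical corticoid.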

[3] = test system: Mus musculus; assay: ED100 of was measured in the TPA induced mouse ear edema assay.; summary of the method: as §1
[4] = species on record: Mus musculus; assay: Percentage systemic effect to assess the degree of absorption was measured at 100 ug/mouse.
Summary of the method: (§3)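 Systemic effect was measured after repeated topical high-dose applications to the mouse ear. Thymic involution was read as loss of thymus weight (n = 6). Adrenal suppression was read as inhibition of the stress-induced rise in plasma cortisol (n = 6).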

[5] = species on record: Mus musculus; assay: Percentage systemic effect to assess the degree of absorption was measured at 200 ug/mouse.; summary of the method: as §3
[6] = species on record: Mus musculus; assay: Percentage systemic effect to assess the degree of absorption was measured at 50 ug/mouse; summary of the method: as §3
[7] = test system: Mus musculus; assay: Topical Antiinflammatory activity was measured in the TPA induced mouse ear edema assay at 200 ug/mouse.; summary of the method: as §1
[8] = test system: Mus musculus; assay: Topical Antiinflammatory activity was measured in the TPA induced mouse ear edema assay at 50 ug/mouse.; summary of the method: as §1
[9] = species on record: Mus musculus; assay: Atrophogenicity potency was observed in mouse at given dose at 300 ugm/mouse.
[10] = test system: Mus musculus; assay: Systemic Antiinflammatory activity was measured in the TPA induced mouse ear edema assay at 100 ug/mouse.; summary of the method: as §2
[11] = test system: Mus musculus; assay: Systemic Antiinflammatory activity was measured in the TPA induced mouse ear edema assay at 200 ug/mouse.; summary of the method: as §2
[12] = test system: Mus musculus; assay: Systemic Antiinflammatory activity was measured in the TPA induced mouse ear edema assay at 50 ug/mouse; summary of the method: as §2
[13] = test system: Mus musculus; assay: Topical Antiinflammatory activity was measured in the TPA induced mouse ear edema assay at 100 ug/mouse.; summary of the method: as §1
[14] = species on record: Mus musculus; assay: Skin thickness of mouse was measured at 300 ugm/mouse.
[15] = species on record: Mus musculus; assay: Percentage systemic effect to assess the degree of absorption was measured 40 ugm/mouse.; summary of the method: as §3
[16] = species on record: Mus musculus; assay: Percentage systemic effect to assess the degree of absorption was measured at 10 ug/mouse.; summary of the method: as §3
[17] = test system: Mus musculus; assay: Topical Antiinflammatory activity was measured in the TPA induced mouse ear edema assay at 10 ug/mouse.; summary of the method: as §1
[18] = test system: Mus musculus; assay: Topical Antiinflammatory activity was measured in the TPA induced mouse ear edema assay at 40 ugm/mouse.; summary of the method: as §1
[19] = species on record: Mus musculus; assay: Atrophogenicity potency was observed in mouse at 200 ug/mouse.
[20] = test system: Mus musculus; assay: Systemic Antiinflammatory activity was measured in the TPA induced mouse ear edema assay at 10 ug/mouse.; summary of the method: as §2
[21] = test system: Mus musculus; assay: Systemic Antiinflammatory activity was measured in the TPA induced mouse ear edema assay at 40 ugm/mouse.; summary of the method: as §2
[22] = species on record: Mus musculus; assay: Skin thickness of mouse was measured at 200 ug/mouse
[23] = species on record: Mus musculus; assay: Percentage systemic effect to assess the degree of absorption was measured at 50 ug/mouse.; summary of the method: as §3
[24] = species on record: Mus musculus; assay: Percentage systemic effect to assess the degree of absorption was measured at 300 ugm/mouse.; summary of the method: as §3
[25] = test system: Mus musculus; assay: Systemic Antiinflammatory activity was measured in the TPA induced mouse ear edema assay at 50 ug/mouse.; summary of the method: as §2
[26] = species on record: Mus musculus; assay: Percentage systemic effect to assess the degree of absorption was measured at 40 ugm/mouse.; summary of the method: as §3
[27] = species on record: Mus musculus; assay: Percentage systemic effect to assess the degree of absorption was measured 25 ug/mouse; summary of the method: as §3
[28] = species on record: Mus musculus; assay: Percentage systemic effect to assess the degree of absorption was measured 75 ug/mouse; summary of the method: as §3
[29] = test system: Mus musculus; assay: Topical Antiinflammatory activity was measured in the TPA induced mouse ear edema assay at 2.5 ug/mouse.; summary of the method: as §1
[30] = test system: Mus musculus; assay: Topical Antiinflammatory activity was measured in the TPA induced mouse ear edema assay at 25 ug/mouse.; summary of the method: as §1
[31] = species on record: Mus musculus; assay: Atrophogenicity potency was observed in mouse at 75 ug/mouse.
[32] = test system: Mus musculus; assay: Systemic Antiinflammatory activity was measured in the TPA induced mouse ear edema assay at 2.5 ug/mouse; summary of the method: as §2
[33] = test system: Mus musculus; assay: Systemic Antiinflammatory activity was measured in the TPA induced mouse ear edema assay at 25 ug/mouse; summary of the method: as §2
[34] = test system: Mus musculus; assay: Systemic Antiinflammatory activity was measured in the TPA induced mouse ear edema assay at 75 ug/mouse; summary of the method: as §2
[35] = species on record: Mus musculus; assay: Skin thickness of mouse was measured at 75 ug/mouse
[36] = test system: Mus musculus; assay: Topical Antiinflammatory activity was measured in the TPA induced mouse ear edema assay at 75 ug/mouse.; summary of the method: as §1
[37] = species on record: Mus musculus; assay: Percentage systemic effect to assess the degree of absorption was measured at 2.5 ug/mouse; summary of the method: as §3
[38] = species on record: Mus musculus; assay: Percentage systemic effect to assess the degree of absorption was measured at 75 ug/mouse; summary of the method: as §3
[39] = species on record: Mus musculus; assay: Skin thickness of mouse was measured at 75 ug/mouse.

Molecule `CCCC(=O)O[C@@H]1[C@H](O)[C@@]2(Br)C(CCC3=CC(=O)C=C[C@@]32C)[C@@H]2C[C@H](C)[C@](OC(=O)CC)(C(=O)COC(=O)CC)[C@@]12C` (stereo partly drawn) has a Potency [1] of 68% and a Potency [2] of 0%.

With `CCC(=O)OCC(=O)[C@@]1(OC(=O)CC)[C@@H](C)C[C@H]2C3CCC4=CC(=O)C=C[C@]4(C)[C@@]3(Cl)[C@@H](O)[C@@H](OC(=O)CC)[C@@]21C` (stereo partly drawn) the ED100 [3] was 400 µg, the Systemic effect [4] was 5% and the Systemic effect [5] was 0% and 6%. The Systemic effect [6] was 4% and 5%, the Potency [7] was 71% and the Potency [1] was 84%. For the same molecule, the Potency [8] was 47%, the Potency [9] was 0.1% and the Potency [10] was 0%. For the same molecule, the Potency [11] was 0%, the Potency [2] was 0% and the Potency [12] was 0%. For the same molecule, the Potency [13] was 53% and the Skin thickness [14] was 16.5.

For `CCC(=O)OCC(=O)[C@@]1(OC(=O)CC)[C@@H](C)C[C@H]2C3CCC4=CC(=O)C=C[C@]4(C)[C@@]3(Br)[C@@H](O)[C@@H](OC(=O)CC)[C@@]21C` (stereo partly drawn), the ED100 [3] was 325 µg, the Systemic effect [4] was 6% and the Systemic effect [5] was 2% and 0%. The Systemic effect [6] was 2%, the Potency [7] was 70% and the Potency [1] was 96%. The Potency [8] was 36%, the Potency [10] was 0% and the Potency [11] was 0%. The Potency [2] was 0%, the Potency [12] was 0% and the Potency [13] was 45%.

For `CCC(=O)OCC(=O)[C@@]1(OC(=O)CC)[C@@H](C)C[C@H]2C3CCC4=CC(=O)C=C[C@]4(C)[C@@]3(Br)[C@@H](O)[C@@H](OC(=O)c3ccco3)[C@@]21C` (stereo partly drawn), the Potency [1] was 69% and the Potency [2] was 0%.

`CCC(=O)OCC(=O)[C@@]1(OC(=O)CC)[C@@H](C)C[C@H]2C3CCC4=CC(=O)C=C[C@]4(C)[C@@]3(Br)[C@@H](O)[C@@H](OC(=O)c3ccccc3)[C@@]21C` (stereo partly drawn) was tested, and the Potency [1] was 84% and the Potency [2] was 0%.

With `CCC(=O)OCC(=O)[C@@]1(OC(=O)CC)[C@@H](C)C[C@H]2C3CCC4=CC(=O)C=C[C@]4(C)[C@@]3(Cl)[C@@H](O)[C@@H](O)[C@@]21C` (stereo partly drawn) the ED100 [3] was 160 µg, the Systemic effect [15] was 0% and 13% and the Systemic effect [4] was 5% and 14%. The Systemic effect [16] was 4% and 2%, the Potency [17] was 41% and the Potency [18] was 67%. It also gave a Potency [19] of 15.7%, a Potency [10] of 21% and a Potency [20] of 0%. The Potency [21] was 5%, the Potency [13] was 81% and the Skin thickness [22] was 13.92.

In the case of `CCC(=O)OCC(=O)[C@@]1(OC(=O)CC)[C@@H](C)C[C@H]2C3CCC4=CC(=O)C=C[C@]4(C)[C@@]3(Br)[C@@H](O)[C@@H](O)[C@@]21C` (stereo partly drawn), the ED100 [3] is reported as 325 µg, the Systemic effect [4] is reported as 0% and 14% and the Systemic effect [5] is reported as 7% and 15%. For the same molecule, the Systemic effect [23] was 7% and 12%, the Systemic effect [24] was 7% and 15% and the Potency [7] was 91%. It also gave a Potency [1] of 99%, a Potency [8] of 57% and a Potency [10] of 17%. For the same molecule, the Potency [11] was 17%, the Potency [2] was 22% and the Potency [25] was 16%. The Potency [13] was 86%.

In the case of `CCC(=O)OCC(=O)[C@@]1(OC(=O)CC)[C@@H](C)C[C@H]2C3CCC4=CC(=O)C=C[C@]4(C)[C@@]3(F)[C@@H](O)[C@@H](OC(=O)CC)[C@@]21C` (stereo partly drawn), the ED100 [3] is reported as 400 µg, the Systemic effect [4] is reported as 4% and 0% and the Systemic effect [16] is reported as 0%. The Systemic effect [26] was 1% and 6%, the Potency [17] was 21% and the Potency [7] was 77%. The Potency [18] was 50%, the Potency [10] was 0% and the Potency [20] was 0%. The Potency [11] was 0%, the Potency [21] was 0% and the Potency [13] was 69%.

In the case of `CCC(=O)OCC(=O)[C@@]1(OC(=O)CC)[C@@H](C)C[C@H]2C3CCC4=CC(=O)C=C[C@]4(C)[C@@]3(Br)[C@@H](O)[C@@H](OC(=O)CC(C)C)[C@@]21C` (stereo partly drawn), the Potency [1] is reported as 54% and the Potency [2] is reported as 0%.

In the case of `CCC(=O)OCC(=O)[C@@]1(OC(=O)CC)[C@@H](C)C[C@H]2C3CCC4=CC(=O)C=C[C@]4(C)[C@@]3(F)[C@@H](O)[C@@H](O)[C@@]21C` (stereo partly drawn), the ED100 [3] is reported as 140 µg, the Systemic effect [15] is reported as 13% and 10% and the Systemic effect [4] is reported as 21% and 30%. For the same molecule, the Systemic effect [16] was 9% and 1%, the Potency [17] was 46% and the Potency [18] was 60%. For the same molecule, the Potency [10] was 19%, the Potency [20] was 7% and the Potency [21] was 11%. The Potency [13] was 82%.

For `CCC(=O)OCC(=O)[C@@]1(OC(=O)CC)[C@@H](C)C[C@H]2[C@@H]3CCC4=CC(=O)C=C[C@]4(C)[C@@]3(Cl)[C@@H](O)C[C@@]21C` [BECLOMETHASONE DIPROPIONATE], the ED100 [3] was 110 µg, the Systemic effect [27] was 52% and 32% and the Systemic effect [28] was 67% and 36%. It also gave a Potency [29] of 60%, a Potency [30] of 78% and a Potency [31] of 51%. It also gave a Potency [32] of 12%, a Potency [33] of 40% and a Potency [34] of 52%. For the same molecule, the Skin thickness [35] was 8.12 and the Potency [36] was 93%.

`CCC(=O)OCC(=O)[C@@]1(OC(=O)CC)[C@@H](C)C[C@H]2[C@@H]3CCC4=CC(=O)C=C[C@]4(C)[C@@]3(F)[C@@H](O)C[C@@]21C` [BETAMETHASONE DIPROPIONATE] was tested, and the ED100 [3] was 110 µg, the Systemic effect [37] was 30% and 12% and the Systemic effect [38] was 87% and 37%. It also gave a Skin thickness [39] of 9.39, a Potency [29] of 59% and a Potency [30] of 76%. For the same molecule, the Potency [31] was 43%, the Potency [32] was 27% and the Potency [33] was 30%. It also gave a Potency [34] of 72% and a Potency [36] of 93%.
